Assay results taken from ChEMBL document CHEMBL1156445, “The rapamycin-binding domain of the protein kinase mammalian target of rapamycin is a destabilizing domain” (J Biol Chem, 2007).
Active and inactive are the calls of the source. The calls are words filed in the database; no cut-off is given here.

What was measured:
Format in all cases: cell-based
[1] = Activation of FKBP12-rapamycin binding domain R2110 mutant in african green monkey COS1 cells after 16 hrs assessed as induction of secreted alkaline phosphatase expression assay; conditions: COS-1, 16 h
Method in brief: (§1)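 COS-1 cells co-transfected by electroporation with Gal4BD-FKBP (pBJ5-GF3E), VP16AD-FRB (pBJ5-FRBVE, wild-type or mutant FRB) and SeAP reporter (pG5IL2SX). Cells treated in quadruplicate for 16 h with iRap (0.5-500 nM) or rapamycin (0.05-50 nM). SeAP read as fluorescence from methylumbelliferylphosphate substrate. EC50 derived from curve fits of mean (±SEM).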

[2] = tested on: NIH3T3; assay: Effect on stability of FKBP12-rapamycin binding domain T2068S E2080G stop codon mutant expressed in mouse NIH3T3 cells assessed as increase in yellow fluorescent protein fluorescence level at 1 uM after 24 hrs by flow cytometry
Method in brief: (§2)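 FRB (mTOR residues 2015-2114, wild-type or mutant) fused to N-terminus of YFP in pBMN. NIH3T3 cells stably transduced with retrovirus from ΦNX cells; 293T cells transiently transfected (wild-type only). Cells mock-treated or given 1 μM iRap for 24 h, then trypsinized, PBS-washed and analysed by flow cytometry (10,000 events). Mean fluorescence intensity, triplicate.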

[3] = tested on: NIH3T3; assay: Effect on stability of FKBP12-rapamycin binding domain K2066R D2077G stop codon mutant expressed in mouse NIH3T3 cells assessed as increase in yellow fluorescent protein fluorescence level at 1 uM after 24 hrs by flow cytometry; method in brief: as §2
[4] = Activation of FKBP12-rapamycin binding domain mutant in african green monkey COS1 cells after 16 hrs assessed as induction of secreted alkaline phosphatase expression assay; conditions: COS-1, 16 h; method in brief: as §1
[5] = Activation of FKBP12-rapamycin binding domain T2064I Y2074H K2090R stop codon mutant in african green monkey COS1 cells after 16 hrs assessed as induction of secreted alkaline phosphatase expression assay; conditions: COS-1, 16 h; method in brief: as §1
[6] = Activation of FKBP12-rapamycin binding domain M2026V E2049G stop codon mutant in african green monkey COS1 cells after 16 hrs assessed as induction of secreted alkaline phosphatase expression assay; conditions: COS-1, 16 h; method in brief: as §1
[7] = tested on: NIH3T3; assay: Effect on stability of wild-type FKBP12-rapamycin binding domain protein expressed in mouse NIH3T3 cells assessed as increase in yellow fluorescent protein fluorescence level at 10 uM after 24 hrs by flow cytometry
Method in brief: (§3)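 NIH3T3 cells stably transduced with wtFRB-YFP, treated with iRap (10 nM to 10 μM). YFP fluorescence monitored by flow cytometry over 24 h, 10,000 events per sample. Mean fluorescence intensity expressed relative to the overall highest value; duplicate.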

[8] = tested on: 293T; assay: Effect on stability of wild-type FKBP12-rapamycin binding domain protein expressed in human 293T cells assessed as increase in yellow fluorescent protein fluorescence level at 1 uM after 24 hrs by flow cytometry; method in brief: as §2
[9] = tested on: NIH3T3; assay: Effect on stability of wild-type FKBP12-rapamycin binding domain protein expressed in mouse NIH3T3 cells assessed as increase in yellow fluorescent protein fluorescence level at 1 uM after 24 hrs by flow cytometry; method in brief: as §2
[10] = tested on: NIH3T3; assay: Effect on stability of wild-type FKBP12-rapamycin binding domain protein expressed in mouse NIH3T3 cells assessed as increase in yellow fluorescent protein fluorescence level at 10 nM after 24 hrs by flow cytometry; method in brief: as §3
[11] = Activation of FKBP12-rapamycin binding domain N2043S stop codon mutant in african green monkey COS1 cells after 16 hrs assessed as induction of secreted alkaline phosphatase expression assay; conditions: COS-1, 16 h; method in brief: as §1
[12] = Activation of FKBP12-rapamycin binding domain T2068S E2080G stop codon mutant in african green monkey COS1 cells after 16 hrs assessed as induction of secreted alkaline phosphatase expression assay; conditions: COS-1, 16 h; method in brief: as §1
[13] = Activation of FKBP12-rapamycin binding domain I2021T E2029G L2037S stop codon mutant in african green monkey COS1 cells after 16 hrs assessed as induction of secreted alkaline phosphatase expression assay; conditions: COS-1, 16 h; method in brief: as §1
[14] = Activation of wild-type FKBP12-rapamycin binding domain protein in african green monkey COS1 cells after 16 hrs assessed as induction of secreted alkaline phosphatase expression assay; conditions: COS-1, 16 h; method in brief: as §1
[15] = Activation of FKBP12-rapamycin binding domain I2017V E2033G stop codon mutant in african green monkey COS1 cells after 16 hrs assessed as induction of secreted alkaline phosphatase expression assay; conditions: COS-1, 16 h; method in brief: as §1
[16] = Activation of FKBP12-rapamycin binding domain I2021T K2045E E2049G M2057T E2083K stop codon mutant in african green monkey COS1 cells after 16 hrs assessed as induction of secreted alkaline phosphatase expression assay; conditions: COS-1, 16 h; method in brief: as §1
[17] = tested on: NIH3T3; assay: Effect on stability of FKBP12-rapamycin binding domain N2043S stop codon mutant expressed in mouse NIH3T3 cells assessed as increase in yellow fluorescent protein fluorescence level at 1 uM after 24 hrs by flow cytometry; method in brief: as §2
[18] = Activation of FKBP12-rapamycin binding domain H2024R stop codon mutant protein in african green monkey COS1 cells after 16 hrs assessed as induction of secreted alkaline phosphatase expression assay; conditions: COS-1, 16 h; method in brief: as §1
[19] = Activation of FKBP12-rapamycin binding domain S2069P stop codon mutant in african green monkey COS1 cells after 16 hrs assessed as induction of secreted alkaline phosphatase expression assay; conditions: COS-1, 16 h; method in brief: as §1
[20] = Activation of FKBP12-rapamycin binding domain C2085R stop codon mutant in african green monkey COS1 cells after 16 hrs assessed as induction of secreted alkaline phosphatase expression assay; conditions: COS-1, 16 h; method in brief: as §1
[21] = Activation of FKBP12-rapamycin binding domain I2021V stop codon mutant in african green monkey COS1 cells after 16 hrs assessed as induction of secreted alkaline phosphatase expression assay; conditions: COS-1, 16 h; method in brief: as §1
[22] = Activation of FKBP12-rapamycin binding domain stop codon>Leu mutant in african green monkey COS1 cells after 16 hrs assessed as induction of secreted alkaline phosphatase expression assay; conditions: COS-1, 16 h; method in brief: as §1
[23] = Activation of FKBP12-rapamycin binding domain K2066R D2077G stop codon mutant in african green monkey COS1 cells after 16 hrs assessed as induction of secreted alkaline phosphatase expression assay; conditions: COS-1, 16 h; method in brief: as §1
[24] = Activation of FKBP12-rapamycin binding domain I2021T W2023R K2045L S2112P stop codon mutant in african green monkey COS1 cells after 16 hrs assessed as induction of secreted alkaline phosphatase expression assay; conditions: COS-1, 16 h; method in brief: as §1
[25] = tested on: NIH3T3; assay: Effect on stability of FKBP12-rapamycin binding domain H2024R stop codon mutant expressed in mouse NIH3T3 cells assessed as increase in yellow fluorescent protein fluorescence level at 1 uM after 24 hrs by flow cytometry; method in brief: as §2
[26] = Activation of FKBP12-rapamycin binding domain S2069P M2079I stop codon mutant in african green monkey COS1 cells after 16 hrs assessed as induction of secreted alkaline phosphatase expression assay; conditions: COS-1, 16 h; method in brief: as §1
[27] = Activation of FKBP12-rapamycin binding domain E2067G stop codon mutant in african green monkey COS1 cells after 16 hrs assessed as induction of secreted alkaline phosphatase expression assay; conditions: COS-1, 16 h; method in brief: as §1
[28] = Activation of FKBP12-rapamycin binding domain I2021T M2058V G2061D K2066R K2090R S2091L stop codon mutant in african green monkey COS1 cells after 16 hrs assessed as induction of secreted alkaline phosphatase expression assay; conditions: COS-1, 16 h; method in brief: as §1
[29] = Activation of FKBP12-rapamycin binding domain A2020V I2021T D2096G stop codon mutant in african green monkey COS1 cells after 16 hrs assessed as induction of secreted alkaline phosphatase expression assay; conditions: COS-1, 16 h; method in brief: as §1
[30] = Activation of FKBP12-rapamycin binding domain I2021T A2100V stop codon mutant in african green monkey COS1 cells after 16 hrs assessed as induction of secreted alkaline phosphatase expression assay; conditions: COS-1, 16 h; method in brief: as §1
[31] = tested on: NIH3T3; assay: Effect on stability of wild-type FKBP12-rapamycin binding domain protein expressed in mouse NIH3T3 cells assessed as increase in yellow fluorescent protein fluorescence level at 100 nM after 24 hrs by flow cytometry; method in brief: as §3

Structure (SMILES): CO[C@@H]1C[C@H](C[C@@H](C)[C@@H]2CC(=O)[C@H](C)/C=C(\C)[C@@H](O)[C@@H](OC)C(=O)[C@H](C)C[C@H](C)/C=C/C=C/C=C(\C)[C@@H](c3[nH]c4ccccc4c3C)C[C@@H]3CC[C@@H](C)[C@@](O)(O3)C(=O)C(=O)N3CCCC[C@H]3C(=O)O2)CC[C@H]1O
- EC50 [1]: 250 nM
- Activity [2]: 5
- Activity [3]: 7
- EC50 [4]: 32.6 nM
- EC50 [5]: 22.1 nM
- EC50 [6]: 39 nM
- Activity [7]: Active
- Activity [8]: Active
- Activity [9]: 10
- Activity [10]: Active
- EC50 [11]: 24.9 nM
- EC50 [12]: 19.3 nM
- EC50 [13]: 88.8 nM
- EC50 [14]: 20.5 nM
- EC50 [15]: 23 nM
- EC50 [16]: 29.7 nM
- Activity [17]: 8
- EC50 [18]: 14.4 nM
- EC50 [19]: 42.7 nM
- EC50 [20]: 33.4 nM
- EC50 [21]: 28.1 nM
- EC50 [22]: 26 nM
- EC50 [23]: 20.4 nM
- EC50 [24]: 31.4 nM
- Activity [25]: 4
- EC50 [26]: 39.1 nM
- EC50 [27]: 45.1 nM
- EC50 [28]: 100 nM
- EC50 [29]: 41.7 nM
- EC50 [30]: 67.4 nM
- Activity [31]: Active
